Rev-erbA mod: modulators of human Rev-erb alpha DNA binding | 370,000 tested, 0.79% active | activity, % at 10 µM | AID 1259318 | Rev-erbα–FITC-DNA binding, fluorescence polarization, 90 min | P20393;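 active = activity above about 14%, limit read from the data; passing the limit was not always enough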;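 note: 0% = DMSO wells with 35 nM protein and 100% = DMSO wells with 750 nM protein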
Target sequence (P20393 whole entry, looked up): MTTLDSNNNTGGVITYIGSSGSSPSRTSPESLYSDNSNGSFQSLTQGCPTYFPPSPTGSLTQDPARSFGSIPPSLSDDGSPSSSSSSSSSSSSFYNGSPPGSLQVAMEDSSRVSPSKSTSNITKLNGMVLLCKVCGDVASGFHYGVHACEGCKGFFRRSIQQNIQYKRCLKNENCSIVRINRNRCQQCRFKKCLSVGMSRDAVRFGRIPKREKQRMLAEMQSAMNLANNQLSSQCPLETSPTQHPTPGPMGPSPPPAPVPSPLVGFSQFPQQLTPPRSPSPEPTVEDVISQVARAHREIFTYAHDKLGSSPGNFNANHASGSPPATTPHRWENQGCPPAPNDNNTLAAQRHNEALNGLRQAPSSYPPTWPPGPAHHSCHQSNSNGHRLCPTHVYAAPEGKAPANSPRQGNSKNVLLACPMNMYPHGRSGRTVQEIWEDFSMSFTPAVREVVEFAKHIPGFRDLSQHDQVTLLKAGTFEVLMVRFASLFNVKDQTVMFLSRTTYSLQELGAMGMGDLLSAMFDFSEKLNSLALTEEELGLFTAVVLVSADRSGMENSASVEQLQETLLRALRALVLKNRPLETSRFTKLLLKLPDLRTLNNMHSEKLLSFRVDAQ
rCAG binder: molecules binding r(CAG) RNA repeats | r(CAG) RNA repeat, TO-PRO-1 dye displacement fluorescence | inhibition, % at 3 µM | 370,000 tested, 1.3% active | AID 651821;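 active = inhibition above the plate cutoff, the mean of all test compounds on that plate plus 3 SD, cut at about 35% in these data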;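 note: 0% = DMSO alone and 100% = 100 µM mitoxantrone as full dye displacement; higher means more dye released from RNA so lower well fluorescence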
NR2E3 ag-1: agonists of human NR2E3 nuclear receptor; CHO-S Gal4-NCOR/VP16-NR2E3 two-hybrid, luciferase; inhibition of corepressor binding, % at 3.98 µM; AID 602229; Q9Y5X4; 360,000 tested, 0.35% active;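 active = inhibition above the mean of all tested compounds plus 3 SD, cut at about 70% in these data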;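 note: 0% = DMSO with NR2E3 transfected cells and 100% = cells lacking NR2E3 construct; higher means lower luciferase signal from less NR2E3 corepressor binding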
PG9 binder: binds the HIV-1 gp120 antibody PG9 | AID 624416 | 360,000 tested, 0.43% active | TR-FRET gp120-PG9 antibody binding | inhibition, % at 6.7 µM; in the data active = inhibition above about 8.5%
NR2E3 ag-2: NR2E3 (human) agonism | GST-NR2E3/biotin-RetCOR TR-FRET, 1536-well | 320,000 tested, 0.12% active | AID 2300 | inhibition of corepressor binding, % at 4.78 µM;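 active = percent inhibition above the cutoff of mean plus 3 SD of all tested compounds, set per screening campaign, cut at about 20% in these data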;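 note: 0% = DMSO wells and 100% = biotin wells as full block of FRET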
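Material: NR2E3–RetCOR corepressor complex | Quantity: 1.35 nM GST-tagged NR2E3 final | Schedule: 5 h at 4 °C | Replication: Singlicate compound wells | Reagent: RetCOR corepressor, biotinylated, 7 nM | Controls: Biotin wells as high control, 0.6% DMSO wells as low control | Signal: TR-FRET, Eu(K)-anti-GST donor, streptavidin-D2 acceptor, ex 340, em 617/671 nm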
NR1D1 mod conf: confirmation of modulators of human Rev-erb alpha DNA binding. AID 1259319. 3,000 tested, 61% active. shares compounds with Rev-erbA mod. Rev-erb alpha FITC-DNA binding, fluorescence polarization, 90 min. activation, % at 25 µM;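 active = activation at or above a set limit, or at least 3 SD above the negative control mean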;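 note: 0% = 35 nM protein with DMSO and 100% = 750 nM protein high control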
RORg counter: affects RORgamma DNA binding in a Rev-erb alpha counter-screen. IC50, µM. purified RORgamma protein-FITC-DNA binding, fluorescence polarization. shares compounds with Rev-erbA mod. 910 tested, 8% active;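 active = Compounds whose fitted half-maximal concentration for disrupting protein-DNA binding is below 10 micromolar; the record names Rev-erb in its text, so the target is in doubt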
The depositor's hits bear a star; i = inactive; / = no result shown. The list is not random: actives were taken first. Their share in the collection is about 2.6%.

SMILES	Rev-erbA mod	rCAG binder	NR2E3 ag-1	PG9 binder	NR2E3 ag-2	NR1D1 mod conf	others
Cc1ccc(-n2c(SCC(=O)Nc3ccc(S(=O)(=O)Nc4cc(C)nc(C)n4)cc3)nnc2-c2ccncc2)cc1	-1.9	29.6	/	/	/	/
Cn1c(=O)c(C(=O)Nc2ccccc2S(N)(=O)=O)c(O)c2ccccc21	-0.3	11.7	-110.4	-3.3	0.3	/
C[C@H]1[C@@H](c2ccccc2)Oc2ccc(Cl)cc2S(=O)(=O)N1Cc1ccc(Cl)cc1	5.6	6.3	/	0.0	/	/
CCOC(Cn1c(SCc2cc(C(C)=O)ccc2OC)nc2ccccc2c1=O)OCC	34.0*	-2.4	-21.2	0.3	2.2	34.4*	RORg counter=>40
CCC(C)(C)c1ccc(OCCCC[n+]2cccc(C)c2C)c(C(C)(C)CC)c1	41.7*	3.7	3.9	-1.1	-2.9	43.0*
CCOC(=O)c1ccc(N/C=C\C(=O)c2cccc(OC)c2)cc1	26.6*	1.5	-45.3	2.2	1.6	4.7
CN(C)c1ncnc2c1ncn2C1OC(CO)C(O)C1O (stereo not given)	4.6	1.2	22.4	-0.9	2.7	/
Cc1ccc2nc(-c3ccc(NC(=S)NC(=O)CC(C)C)cc3)sc2c1	21.6*	-0.1	-76.7	0.8	-0.2	10.2
Cc1nc(NC(=O)c2cncc(Br)c2)ccc1Br	61.7*	-1.8	-17.9	-0.1	1.2	54.9*	RORg counter=>40
COc1ccc(CCNc2nc3ccccc3n3nnnc23)cc1OC	30.3*	0.3	-88.2	-0.3	0.3	22.2*
O=S(=O)(CS(=O)(=O)c1ccccc1Br)c1ccccc1Br	0.5	14.3	/	0.1	/	/
Cc1ccccc1NC(=O)Cc1nc(COC(=O)c2cc(Cl)ccc2O)cs1	18.8*	-0.6	-39.1	3.2	1.8	7.5
CN(CC(=O)Nc1ccc(Cl)c(C(F)(F)F)c1)C(=O)c1cn2ccccc2n1	20.5*	-2.1	-17.7	-1.6	-1.8	1.8
O=C(CCN1CCCO1)N1CCCC(Nc2cccc(F)c2)C1 (stereo not given)	-8.2	3.5	-1.6	-1.1	/	/
C=C(C(=O)c1ccccc1)C(C)CC(=O)c1ccccc1 (stereo not given)	-5.5	-6.9	-2.5	-1.0	0.4	/
O=C(Nc1cccc(-c2nc3ccccc3s2)c1)c1ccc2c(c1)OCO2	45.2*	9.8	-110.1	-1.4	3.9	11.9
C[C@@H]1CN([C@@H](C)CO)C(=O)CCCn2nncc2CO[C@H]1CN(C)CC1CC1	-1.5	0.3	/	-2.3	/	/
O=C1CSC(c2cccs2)N1c1nncs1 (stereo not given)	-1.5	1.3	/	1.3	/	/
C=CC[C@H]1C(C(=O)OCC)=CC[C@@H](c2ccccc2)N1S(=O)(=O)c1ccc(C)cc1	11.0	6.7	-16.4	-0.4	/	/
O=C(O)c1ccccc1C(=O)c1cccc2c(F)cccc12	6.0	5.4	-4.0	4.9	/	/
COC(=O)c1ccccc1NC(=O)c1cn(-c2ccc(C)c(C)c2)c(=O)c2ccccc12	42.1*	3.0	7.1	4.3	1.9	48.4*	RORg counter=>40
O=C(Cc1ccc(Cl)cc1)c1c[nH]c(C(=O)NCc2cccnc2)c1	18.7*	-3.3	10.9	1.2	0.0	34.5*	RORg counter=>40
CC(NC(=O)c1ccccc1)C(=O)NC1CCCc2ccccc21 (stereo not given)	4.8	-3.9	-40.6	0.5	/	/
CCOc1ccc(CCNC(=O)CCOc2cc(C)ccc2C)cc1OCC	-1.4	-7.7	-25.9	0.4	2.7	/
NC(=O)c1cc2ccccc2o/c1=N\NC(=O)c1ccccc1O	21.0*	1.6	-27.7	-5.7	-0.4	-11.2
CCN1CCCC1CNC(=O)c1cc2c(C)nc3ccccc3c2o1 (stereo not given)	0.6	1.9	16.7	-1.1	-0.9	/
Cc1ccccc1N=Nc1ccc(O)c2ncccc12	6.8	6.5	6.2	-3.2	0.2	/

From PubChem BioAssay
